Rows were chosen to be rich in hits. Some 2.3% of all compounds tested hit in one or more screens of this group.
TRPC4 agonist = activators of mouse TRPC4 channel; 310,000 compounds, 0.49% hits; Q9QUQ5; B-score at 10 µM; HEK293 TRPC4beta/mu-opioid, Fluo4 calcium fluorescence; stronger effect = higher value;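 active means B-score above 5 SD of library B-scores, and initial fluorescence ratio not above library mean plus 5 SD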;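 further: positive B-score marks a calcium rise read as TRPC4 activation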
Target sequence (Q9QUQ5 whole entry, looked up): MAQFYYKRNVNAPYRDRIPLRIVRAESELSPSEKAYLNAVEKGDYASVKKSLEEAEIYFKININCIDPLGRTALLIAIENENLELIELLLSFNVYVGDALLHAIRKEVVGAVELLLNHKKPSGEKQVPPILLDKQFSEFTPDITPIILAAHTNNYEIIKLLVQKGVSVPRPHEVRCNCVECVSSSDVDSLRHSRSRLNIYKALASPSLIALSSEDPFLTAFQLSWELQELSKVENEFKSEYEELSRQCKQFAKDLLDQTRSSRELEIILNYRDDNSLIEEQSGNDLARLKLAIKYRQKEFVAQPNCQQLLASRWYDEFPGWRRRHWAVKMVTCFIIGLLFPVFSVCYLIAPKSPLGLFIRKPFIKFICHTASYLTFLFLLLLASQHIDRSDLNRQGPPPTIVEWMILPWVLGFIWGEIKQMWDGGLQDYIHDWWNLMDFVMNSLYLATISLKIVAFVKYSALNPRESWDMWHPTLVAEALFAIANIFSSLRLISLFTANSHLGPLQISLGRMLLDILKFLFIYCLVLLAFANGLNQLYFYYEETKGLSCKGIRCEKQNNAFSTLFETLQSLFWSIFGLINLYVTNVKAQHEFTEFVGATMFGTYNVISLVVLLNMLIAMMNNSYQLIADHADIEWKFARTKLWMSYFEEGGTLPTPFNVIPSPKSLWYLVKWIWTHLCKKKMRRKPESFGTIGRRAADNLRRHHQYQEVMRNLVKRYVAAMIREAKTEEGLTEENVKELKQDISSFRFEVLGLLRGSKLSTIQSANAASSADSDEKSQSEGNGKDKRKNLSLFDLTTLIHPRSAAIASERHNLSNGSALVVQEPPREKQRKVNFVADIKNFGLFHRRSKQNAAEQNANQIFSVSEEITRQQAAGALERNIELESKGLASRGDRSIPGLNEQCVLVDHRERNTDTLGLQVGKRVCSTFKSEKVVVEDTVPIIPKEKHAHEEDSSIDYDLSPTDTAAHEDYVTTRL
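Assay system: HEK293 stable line with TRPC4beta plus mu-opioid receptor. Times: dye 45 min RT, read 110 s. Measured by: kinetic Fluo4 calcium fluorescence. Measure: B score of integrated ratio. Controls: assay buffer as low control, maximal DAMGO as high control.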
TRPC4 block = blocks the mouse TRPC4 cation channel; HEK293 TRPC4beta/mu-opioid, DAMGO-evoked Fluo4 calcium flux; stronger effect = lower value; Q9QUQ5; AID 2247; 300,000 compounds, 0.39% hits; B-score at 10 µM;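 active means B-score over 3 SD under the library average, no early fluorescence shift, positive overall ratio signal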
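Test system – stable TRPC4beta/mu-opioid receptor HEK293 cells · Probe or stimulus – DAMGO, a submaximal dose followed by a maximal one · Dosing – one concentration per compound · Signal – Fluo4 calcium fluorescence by kinetic imaging, 5 s 1 Hz baseline · Evaluation – per-well B score of integrated baseline-normalized Fluo4 ratio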
TRPC6 activator = activators of mouse TRPC6 channel; Q61143; HEK293-TRPC6 membrane potential dye fluorescence; stronger effect = higher value; B-score at 10 µM; 310,000 compounds, 0.13% hits; AID 2550;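 active means B-score of the integrated fluorescence ratio above library mean plus 3 SD, and starting fluorescence ratio within library mean plus 5 SD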;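 further: higher score means more depolarization so channel activation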
TRPC6 inhibitor = blocks the mouse TRPC6 cation channel | HEK293-TRPC6, membrane potential dye, ACh-evoked depolarization; stronger effect = lower value | 310,000 compounds, 1.1% hits | Q61143 | B-score at 10 µM;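 active means B-score under library mean minus 3 SD, initial fluorescence not abnormally high, positive integrated signal ratio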;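 further: B-score derived from integrated fluorescence ratio over the kinetic read; more negative B-score means stronger inhibition of depolarization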
TRPC4 PAM = allosteric potentiators of mouse TRPC4 channel; 310,000 compounds, 0.42% hits; HEK293 TRPC4beta/mu-opioid, DAMGO EC20, Fluo-4 Ca2+ flux; stronger effect = higher value; B-score at 10 µM; AID 2227;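 active means B-score of calcium response area above 5 SD of library B-scores, with initial fluorescence ratio within 5 SD of library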
TRPC4 sel inh 2 = second check of whether TRPC6 inhibitors also affect mouse TRPC4. 920 compounds, 42% hits. inhibition, % at 10 µM. shares compounds with TRPC6 inhibitor. HEK293 TRPC4/MOR, membrane potential dye fluorescence; channel activated by saturating DAMGO dose;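 active means compounds whose fluorescence signal differed from control wells by over 3 SD, either direction, in both duplicate plates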
TRPC4 spec = mouse TRPC4 off-target activity of TRPC6 inhibitors | shares compounds with TRPC6 inhibitor | HEK293 TRPC4/mu-opioid, membrane potential fluorescence | activity change, negative = inhibition, % at 10 µM | 920 compounds, 61% hits;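 active means rise or fall in signal beyond 3 SD of buffer-only wells in both replicate plates, either sign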;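 further: integrated kinetic ratio of fluorescence range over baseline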
HEK293 MPD ctr 2-1 = second check of TRPC6 inhibitor effects in parental HEK293 cells | 920 compounds, 31% hits | AID 2779 | parental HEK293 membrane potential dye fluorescence; maximal acetylcholine challenge after compound addition | signal change vs control, % at 10 µM | shares compounds with TRPC6 inhibitor;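 active means membrane potential signal moving either way by over 3 SD of the maximum-effect control, in both duplicate plates, meaning non-specific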
HEK293 MPD ctr-1 = checks TRPC6 inhibitor effects in parental HEK293 cells. shares compounds with TRPC6 inhibitor. parental HEK293 membrane potential dye fluorescence. membrane potential signal change, % at 10 µM. 920 compounds, 60% hits. AID 2780;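 active means membrane potential signal shifting up or down by more than 3 SD of buffer-only wells, on both duplicate plates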
HEK293 MPD ctr-2 = counter-screen for TRPC6 modulators: effect in parental HEK293 cells; AID 488924; shares compounds with TRPC6 inhibitor; membrane potential dye fluorescence; 2,400 compounds, 51% hits; membrane potential signal change, % at 10 µM;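 active means membrane potential signal moves up or down beyond 5 SD from buffer-only wells, on both duplicate plates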
HEK293 MPD ctr 2-2 = parental HEK293 nonspecific activity of TRPC6 modulators, second screen; inhibition, % at 10 µM; shares compounds with TRPC6 inhibitor; membrane potential dye fluorescence; after compound, maximal acetylcholine stimulation; 2,400 compounds, 14% hits;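 active means membrane potential signal drops by more than 5 SD from the mean control signal, in both duplicate plates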
TRPC4 ctr mod = tests whether TRPC6 modulators also affect mouse TRPC4. shares compounds with TRPC6 inhibitor. HEK293 TRPC4/mu-opioid, membrane potential fluorescence. percent change from control (negative = decrease, positive = increase), % at 10 µM. 2,400 compounds, 69% hits. AID 488927;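 active means membrane potential signal moved up or down beyond 5 SD of buffer control wells, in both duplicate plates, actives on both sides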
TRPC4 ctr inh 2 = second check of whether TRPC6 modulators also affect mouse TRPC4 | inhibition, % at 10 µM | HEK293 TRPC4/mu-opioid, membrane potential dye fluorescence; stimulated with maximal-effect DAMGO | 2,400 compounds, 55% hits | shares compounds with TRPC6 inhibitor | AID 488928;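 active means drop in membrane potential signal beyond 5 SD of the control wells in both duplicate plates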;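 further: TRPC4 counter screen for TRPC6 hits run under conditions tuned for TRPC6 not TRPC4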
TRPC6 inh conf = confirmation of mouse TRPC6 inhibitors; shares compounds with TRPC6 inhibitor; HEK293-TRPC6, membrane potential dye, ACh-evoked depolarization; inhibition, % at 10 µM; 3,300 compounds, 43% hits; AID 488960;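 active means fluorescence ratio falls more than 5 SD below the full-stimulation control mean, in both duplicate runs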;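 further: integrated fluorescence ratio of peak minus minimum over baseline after agonist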
TRPC6 act conf = mouse TRPC6 activator confirmation; shares compounds with TRPC6 inhibitor; HEK293-TRPC6 membrane potential dye fluorescence, FDSS; activation, % at 10 µM; 2,800 compounds, 11% hits; AID 488961;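 active means ratio signal rise beyond 5 SD above unstimulated control wells' mean, seen in both duplicate runs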
Each line names hits and unclear results; the compound was inactive in the other large screens (follow-up assays come after a bar, where shown).

COc1cccc(-c2nc(NCC3CCCO3)c3ccccc3n2)c1O (stereo not given)	none
CCCn1c2c(c(=N)c3c1CCC3)CCC2	TRPC6 inhibitor -8.1 | TRPC4 sel inh 2 78% | TRPC4 spec -28% | HEK293 MPD ctr 2-1 12% | HEK293 MPD ctr-1 -578% | TRPC6 inh conf inactive | TRPC6 act conf inactive
O=C(NCc1cccnc1)c1cccn2c(=O)c3sccc3nc12	TRPC6 inhibitor -7.3 | TRPC4 sel inh 2 inactive | TRPC4 spec -26% | HEK293 MPD ctr 2-1 inactive | HEK293 MPD ctr-1 -340% | TRPC6 inh conf inactive | TRPC6 act conf inactive
CC(=O)Oc1c(C)c(OC(C)=O)c2c(c1C(C)=O)OC1CC(=O)C(C(C)=O)=C(O)C21C (stereo not given)	none
CCOc1ccc(NC(=O)N(CCN(C)C)C(C)c2cccnc2)cc1 (stereo not given)	none
COc1cc(OC)cc(N(C(=O)c2snc(C(N)=O)c2N)C(C(=O)NCC2CCCO2)c2ccc(C)o2)c1 (stereo not given)	none
CCN(CC)c1ccc(/C=N\NC(=O)c2cccc3cc[nH]c23)cc1	TRPC6 inhibitor -5.67 | HEK293 MPD ctr-2 inactive | HEK293 MPD ctr 2-2 inactive | TRPC4 ctr mod -12.5% | TRPC4 ctr inh 2 54.5% | TRPC6 inh conf inactive | TRPC6 act conf inactive
CCN(CC)CCNC(=O)Cn1nc(Cc2ccncc2)c2ccccc2c1=O	TRPC6 inhibitor -6.16 | HEK293 MPD ctr-2 inactive | HEK293 MPD ctr 2-2 inactive | TRPC4 ctr mod inactive | TRPC4 ctr inh 2 inactive | TRPC6 inh conf inactive | TRPC6 act conf inactive
O=C(Cc1nc2ccccc2[nH]1)c1ccc(Cl)cc1	none
C/C(=N\NC(N)=S)C1(C)CC2(CC(C)(C)OC2=O)C(=O)O1 (stereo not given)	none
CC(C)(C)c1cc(C(=O)NCCN2CCCC2)cc(C(C)(C)C)c1	none
CCOc1cc2c(C#N)c(N3CCNCC3)nc(N)c2c(N)n1	TRPC6 inhibitor -5.88, TRPC4 PAM 12 | HEK293 MPD ctr-2 -193.5% | HEK293 MPD ctr 2-2 inactive | TRPC4 ctr mod -25.0% | TRPC4 ctr inh 2 inactive | TRPC6 inh conf 37.5% | TRPC6 act conf inactive
Cc1ccc2[nH]c(C)c(/C=C/c3cc[n+](C)cc3)c2c1	none
Cn1c(=O)c2c(nc(N3CCOCC3)n2C/C=C/c2ccccc2)n(C)c1=O	none
CNC(=O)Cn1c(C)cc(=O)c2cccc(C)c21	TRPC6 inhibitor -6.25 | HEK293 MPD ctr-2 -397.5% | HEK293 MPD ctr 2-2 inactive | TRPC4 ctr mod -54.5% | TRPC4 ctr inh 2 30.5% | TRPC6 inh conf inactive | TRPC6 act conf inactive
N=C(SC1CC(=O)N(c2ccc(F)cc2)C1=O)N1N=C(c2ccccc2)CC1c1ccccc1 (stereo not given)	TRPC6 inhibitor -7.65 | TRPC4 sel inh 2 inactive | TRPC4 spec inactive | HEK293 MPD ctr 2-1 inactive | HEK293 MPD ctr-1 inactive | TRPC6 inh conf inactive | TRPC6 act conf inactive
Cc1ccc(CN2CCSc3ccc(C(=O)NCCCN4CCOCC4)cc32)cc1	none
COc1ccc(CCn2c(=N)c(C(=O)NCc3ccco3)cc3c(=O)n4ccccc4nc32)cc1	TRPC6 inhibitor -5.9 | HEK293 MPD ctr-2 -164% | HEK293 MPD ctr 2-2 inactive | TRPC4 ctr mod -36% | TRPC4 ctr inh 2 inactive | TRPC6 inh conf inactive | TRPC6 act conf inactive
CCN(CC)CCCNc1nc(-n2nc(C)cc2C)nc2sc3c(c12)CC(C)(C)OC3	TRPC6 inhibitor -10 | TRPC4 sel inh 2 inactive | TRPC4 spec -11% | HEK293 MPD ctr 2-1 inactive | HEK293 MPD ctr-1 -204% | TRPC6 inh conf 57% | TRPC6 act conf inactive
COc1cc(/C=C(\C#N)c2ccccn2)cc(OC)c1O	TRPC6 activator 14, TRPC6 inhibitor -5.1 | HEK293 MPD ctr-2 458% | HEK293 MPD ctr 2-2 72% | TRPC4 ctr mod 66% | TRPC4 ctr inh 2 inactive | TRPC6 inh conf 46% | TRPC6 act conf 146%
N#C/C(C(=O)NCc1ccccc1)=C1/N=C(NC(=O)c2cccs2)c2ccccc21	none
Nc1cc2ccncc2c2ccccc12	TRPC6 inhibitor -11 | HEK293 MPD ctr-2 -380.0% | HEK293 MPD ctr 2-2 77.5% | TRPC4 ctr mod -71.5% | TRPC4 ctr inh 2 85.5% | TRPC6 inh conf 74.0% | TRPC6 act conf inactive
CN(C)CCNc1nc2sc3c(c2c(=O)n1-c1ccc(F)cc1)CCCCC3	TRPC6 inhibitor -5.8 | HEK293 MPD ctr-2 inactive | HEK293 MPD ctr 2-2 inactive | TRPC4 ctr mod inactive | TRPC4 ctr inh 2 50% | TRPC6 inh conf inactive | TRPC6 act conf inactive
CC(C1CCN(Cc2cn(C)nc2-c2cccc(Cl)c2)CC1)N1CCOCC1 (stereo not given)	none
CCOC(=O)CC(=O)CSc1ccc2nnc(-c3ccc(F)cc3)n2n1	none
CCOC(=O)Cn1c(=O)oc2cc(S(=O)(=O)N3CCCC(C(=O)OCC)C3)ccc21 (stereo not given)	none
O=C(NC1CCCC1)c1ccc(CNc2c(N3CCOCC3)c(=O)c2=O)cc1	none
CC(C)(C)C(=O)NC1CCN(S(=O)(=O)c2ccc(C(F)(F)F)cc2)CC1	none
CCOc1ccc(NC(=S)NCc2ccc3[nH]c(C)cc3c2)cc1	TRPC6 inhibitor -8.1 | TRPC4 sel inh 2 inactive | TRPC4 spec -9.5% | HEK293 MPD ctr 2-1 inactive | HEK293 MPD ctr-1 -150% | TRPC6 inh conf inactive | TRPC6 act conf inactive
O=C(Nc1ccc(F)cc1)C(NC1CCCCC1)c1ccccc1 (stereo not given)	none

Screens: PubChem BioAssay, Johns Hopkins Ion Channel Center
